We go through two compounds from ChEMBL document CHEMBL1147403, “MexAB-OprM specific efflux pump inhibitors in Pseudomonas aeruginosa. Part 3: Optimization of potency in the pyridopyrimidine series through the application of a pharmacophore model” (2004).

What all share (type): functional
The subject of assay [1] is Pseudomonas aeruginosa. The assay can be described thus: Intrinsic antibacterial activity against Pseudomonas aeruginosa. The method in brief:
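Tested alone for antibacterial activity against P. aeruginosa PAM1723, a strain that overexpresses the MexAB-OprM pump and has MexCD-OprJ and MexEF-OprN genetically disrupted; MIC in µg/mL.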

Assay [2] relates to Pseudomonas aeruginosa. Description: Minimum inhibitory concentration against Pseudomonas aeruginosa in presence of aztreonam substrate and with 0.125% human serum albumin, (100% growth inhibition). In outline:
(§1)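 Potentiation of aztreonam, a MexAB-OprM substrate, against P. aeruginosa PAM1723 (MexAB-OprM overexpressed; MexCD-OprJ and MexEF-OprN genetically disrupted). Run without HSA and with 0.125% human serum albumin. Value is the inhibitor concentration (µg/mL) giving 8-fold potentiation (MPC8).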

For assay [3], the system named is Pseudomonas aeruginosa. The assay can be described thus: Minimum inhibitory concentration Pseudomonas aeruginosa in presence of LVFX substrate, (100% growth inhibition). In outline: (§2)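 Potentiation of levofloxacin (LVFX), a MexAB-OprM substrate, against P. aeruginosa PAM1723 (MexAB-OprM overexpressed; MexCD-OprJ and MexEF-OprN genetically disrupted). Value is the inhibitor concentration (µg/mL) giving 4-fold (MPC4) or 8-fold (MPC8) potentiation.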

The subject of assay [4] is Pseudomonas aeruginosa. The assay can be described thus: Minimum inhibitory concentration against Pseudomonas aeruginosa in presence of LVFX substrate, (100% growth inhibition). In outline:
as §2

Assay [5] has as its system Pseudomonas aeruginosa. The assay can be described thus: Minimum concentration of inhibitor required to reduce (potentiate) the activity of antibacterial drug aztreonam by 8-fold in absence of human serum using Pseudomonas aeruginosa, value reported is for 100% growth inhibition. The method in brief:
as §1

The species entered for assay [6] is Rattus norvegicus. The assay can be described thus: Serum protein binding of compound was evaluated using rat serum.
The test system of assay [7] is Pseudomonas aeruginosa. Description: Minimum inhibitory concentration against Pseudomonas aeruginosa in presence of aztreonam substrate and with out human serum albumin, (100% growth inhibition). The method in brief:
as §1

For orientation: MIC means the smallest concentration in the dilution series that meets the test's criterion for growth inhibition. Consider `CC(C)c1csc(CCc2ccn3c(=O)c(/C=C/C(=O)O)c(NCCc4ccc(F)cc4)nc3c2)n1`, for which the MIC in assay [1] was over 320 µg/mL. The MPC8 in assay [2], in assay [4] and in assay [5] was over 32 µg/mL each time. Besides, the MPC4 in assay [3] stood at 8 µg/mL.

For `CC(C)c1csc(CCc2ccn3c(=O)c(-c4nnn[nH]4)cnc3c2)n1`, in assay [6], the Binding is given as 81.5%. The minimal inhibitory concentration (MIC) in assay [1] was over 320 µg/mL. Further, the MPC8 in assay [2] is 16 µg/mL; in assay [7], 16 µg/mL; in assay [4] it was over 16 µg/mL. In addition, the MPC4 in assay [3] was over 16 µg/mL.
